# How the values were obtained:
# [1] = Drug metabolism in human liver microsome measured at 10 mins by UPLC/QE-orbitrap-MS method; format: ADME; conditions: microsomes
# In short: (§1)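 Test compound as fumarate salt incubated with human, dog, mouse or rat liver microsomes over 0–60 min. Parent remaining measured by UPLC/QE-orbitrap-MS as relative LC/MS peak area (% of 0 min), n = 1.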
# [2] = Drug metabolism in rat liver microsome measured at 10 mins by UPLC/QE-orbitrap-MS method; format: ADME; conditions: microsomes; in short: as §1
# [3] = Drug metabolism in dog liver microsome measured at 20 mins by UPLC/QE-orbitrap-MS method; format: ADME, Canis lupus familiaris; conditions: microsomes; in short: as §1
# [4] = Drug metabolism in human liver microsome measured at 40 mins by UPLC/QE-orbitrap-MS method; format: ADME; conditions: microsomes; in short: as §1
# [5] = Drug metabolism in mouse liver microsome measured at 60 mins by UPLC/QE-orbitrap-MS method; format: ADME; conditions: microsomes, 1 h; in short: as §1
# [6] = target: T1, Cytochrome P450 1A2 (Homo sapiens, UniProt P05177); test: Inhibition of CYP1A2 in human liver microsomes using phenacetin as substrate; format: ADME, Microsome
# T1 sequence (P05177 whole entry): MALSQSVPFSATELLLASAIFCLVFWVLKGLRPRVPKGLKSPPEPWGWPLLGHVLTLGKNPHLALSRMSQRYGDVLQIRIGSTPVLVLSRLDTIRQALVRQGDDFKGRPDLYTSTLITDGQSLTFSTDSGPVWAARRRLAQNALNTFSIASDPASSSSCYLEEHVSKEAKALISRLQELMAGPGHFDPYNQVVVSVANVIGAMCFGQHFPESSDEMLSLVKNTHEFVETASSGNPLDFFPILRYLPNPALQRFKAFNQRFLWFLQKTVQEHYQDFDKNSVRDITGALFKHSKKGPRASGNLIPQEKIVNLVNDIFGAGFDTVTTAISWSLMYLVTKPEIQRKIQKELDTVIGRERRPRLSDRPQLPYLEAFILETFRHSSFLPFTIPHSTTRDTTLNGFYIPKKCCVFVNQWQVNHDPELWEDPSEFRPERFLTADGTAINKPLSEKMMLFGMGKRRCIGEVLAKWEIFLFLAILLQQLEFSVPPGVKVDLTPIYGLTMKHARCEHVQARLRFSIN
# In short: (§2)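 Human liver microsomes with a cocktail of CYP-specific probe substrates; metabolite formation monitored for each probe reaction. Test compound (fumarate) at 0.01, 0.1, 1, 10 and 100 μM. Control inhibitors run at a single concentration for each probe reaction. IC50 estimated.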
# [7] = target: Cytochrome P450 2C19 (Homo sapiens, UniProt P33261); test: Inhibition of CYP2C19 in human liver microsomes using omeprazole as substrate; format: ADME, Microsome; in short: as §2
# Sequence of Cytochrome P450 2C19 (P33261 whole entry): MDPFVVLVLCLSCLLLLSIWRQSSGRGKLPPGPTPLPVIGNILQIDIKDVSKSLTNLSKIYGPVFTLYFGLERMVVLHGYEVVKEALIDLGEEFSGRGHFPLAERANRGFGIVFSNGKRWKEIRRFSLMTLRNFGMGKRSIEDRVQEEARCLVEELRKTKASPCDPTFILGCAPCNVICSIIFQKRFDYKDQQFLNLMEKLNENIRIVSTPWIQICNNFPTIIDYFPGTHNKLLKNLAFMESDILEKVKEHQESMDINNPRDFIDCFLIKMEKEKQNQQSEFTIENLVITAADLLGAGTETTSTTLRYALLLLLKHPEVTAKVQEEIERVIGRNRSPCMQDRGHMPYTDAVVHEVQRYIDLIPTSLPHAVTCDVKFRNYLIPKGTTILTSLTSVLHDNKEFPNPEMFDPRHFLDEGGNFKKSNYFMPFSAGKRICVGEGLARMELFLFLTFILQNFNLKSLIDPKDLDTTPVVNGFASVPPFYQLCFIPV
# [8] = target: Cytochrome P450 2D6 (Homo sapiens, UniProt P10635); test: Inhibition of CYP2D6 in human liver microsomes using dextromethorphan as substrate; format: ADME, Microsome; in short: as §2
# Sequence of Cytochrome P450 2D6 (P10635 whole entry): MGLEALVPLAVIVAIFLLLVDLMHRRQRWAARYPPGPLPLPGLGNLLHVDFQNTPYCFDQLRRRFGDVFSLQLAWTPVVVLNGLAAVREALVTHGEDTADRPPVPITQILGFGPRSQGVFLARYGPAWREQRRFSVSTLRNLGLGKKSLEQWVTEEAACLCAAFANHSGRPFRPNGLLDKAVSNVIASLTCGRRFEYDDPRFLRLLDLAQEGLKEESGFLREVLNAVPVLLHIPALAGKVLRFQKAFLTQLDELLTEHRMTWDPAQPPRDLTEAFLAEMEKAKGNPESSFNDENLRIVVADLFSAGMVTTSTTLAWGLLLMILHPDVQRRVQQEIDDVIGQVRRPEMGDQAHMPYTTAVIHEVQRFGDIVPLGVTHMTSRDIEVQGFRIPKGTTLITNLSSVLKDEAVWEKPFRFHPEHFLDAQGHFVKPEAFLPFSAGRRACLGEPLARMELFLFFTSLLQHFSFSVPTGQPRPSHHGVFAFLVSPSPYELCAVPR
# [9] = target: Cytochrome P450 3A4 (Homo sapiens, UniProt P08684); test: Inhibition of CYP3A4 in human liver microsomes using Testosterone as substrate; format: ADME, Microsome; in short: as §2
# Sequence of Cytochrome P450 3A4 (P08684 whole entry): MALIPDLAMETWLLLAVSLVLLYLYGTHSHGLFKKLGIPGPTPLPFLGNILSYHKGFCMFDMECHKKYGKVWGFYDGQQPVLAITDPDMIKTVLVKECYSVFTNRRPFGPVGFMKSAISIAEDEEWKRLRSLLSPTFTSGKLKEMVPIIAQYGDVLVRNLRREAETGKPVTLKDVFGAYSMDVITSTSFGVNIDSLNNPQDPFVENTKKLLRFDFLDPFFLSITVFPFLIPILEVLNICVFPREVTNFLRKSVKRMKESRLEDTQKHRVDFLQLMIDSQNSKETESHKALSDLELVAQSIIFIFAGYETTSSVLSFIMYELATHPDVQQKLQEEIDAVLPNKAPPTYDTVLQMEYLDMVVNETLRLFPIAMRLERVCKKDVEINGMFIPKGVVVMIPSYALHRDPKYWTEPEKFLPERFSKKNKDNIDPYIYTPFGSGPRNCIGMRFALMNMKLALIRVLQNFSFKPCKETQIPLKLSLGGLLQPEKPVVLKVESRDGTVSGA
# [10] = Clearance in C57BL6 mouse at 0.3 to 3 mg/kg, iv; format: ADME, organism-based; conditions: in vivo, dose 0.3-3 mg/kg
# In short: (§3)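 Single iv dose of 0.3, 1 or 3 mg/kg in 0.9 % saline, three animals per dose (C57Bl6 mice, Wistar rats). Terminal cardiac-puncture blood under isoflurane at six time points. Plasma protein-precipitated and assayed by UHPLC–MS/MS (LLOQ 1 ng/mL). Parameters from non-compartmental analysis.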
# [11] = Clearance in C57BL6 mouse at 3 mg/kg, iv; format: ADME, organism-based; conditions: in vivo; in short: as §3
# [12] = Volume of distribution in C57BL6 mouse at 0.3 to 3 mg/kg, iv; format: ADME, organism-based; conditions: in vivo, dose 0.3-3 mg/kg
# In short: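 Pharmacokinetics in C57Bl6 mice given the compound iv at 0.3, 1 or 3 mg/kg in 0.9 % saline (10 mL/kg), three animals per dose. Terminal cardiac blood taken under isoflurane at six time points. Plasma analyzed by UHPLC–MS/MS (LLOQ 1 ng/mL). Parameters derived by non-compartmental analysis.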
# [13] = Half life in C57BL6 mouse at 0.3 to 3 mg/kg, iv; format: ADME, organism-based; conditions: in vivo, dose 0.3-3 mg/kg; in short: as §3
# [14] = Half life in Wistar rat at 0.3 to 3 mg/kg, iv; format: ADME, organism-based; conditions: in vivo, dose 0.3-3 mg/kg; in short: as §3
compound,measurement,setting,value
COc1cc(N)c(F)cc1C(=O)CCC1CCN(CC2CCCCC2)CC1.O=C(O)/C=C/C(=O)O,Drug metabolism,[1],89%
same,Drug metabolism,[2],26%
same,Drug metabolism,[3],60%
same,Drug metabolism,[4],63%
same,Drug metabolism,[5],17%
same,IC50,[6],83.1 µM
same,IC50,[7],7.2 µM
same,IC50,[8],0.6 µM
same,IC50,[9],8 µM
same,clearance,[10],35.5 mL/min/kg
same,clearance,[11],191 mL/min/kg
same,Vd,[12],3.6 L/kg
same,half-life,[13],47.8 min
same,half-life,[14],46.1 min

# Reference: ChEMBL document CHEMBL6092210, “Synthesis, in vitro and in vivo biological evaluation of novel dual compounds targeting both acetylcholinesterase and serotonergic 5-HT4 receptors with potential interest in the treatment of Alzheimer's disease” (Eur J Med Chem, 2024)
